Experiment [1] in a line: Displacement of [125I]TZDM from amyloid beta (1 to 40) aggregates after 2 hrs by gamma counting. In outline: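 Competition binding against [125I]TZDM as radiolabeled standard, using Aβ1–40 aggregates; run in triplicate, results as mean ± SD.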
Background: Loss of bound radioactivity is the signal in a displacement assay; it reports binding, not function.

The species entered for experiment [2] is Mus musculus. The experiment is described as follows: Binding affinity to beta-amyloid plaque in APP/PS1 transgenic mouse C57 brain after 20 mins by fluorescent staining with thioflavin-S. The experiment is classed as tissue-based. To be noted: tested as the 125I-labelled form.
The species entered for experiment [3] is Mus musculus. Nature of the experiment: Binding affinity to beta-amyloid plaque in APP/PS1 transgenic mouse C57 brain after 20 mins by autoradiography. To be noted: tested as the 125I-labelled form. The experiment is classed as tissue-based. The method, boiled down:
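In vitro autoradiography of brain sections from AD model mice (C57, APP/PS1), labeled with the 125I-iodinated tracer.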

One molecule from ChEMBL document CHEMBL1828568, “Novel imaging agents for β-amyloid plaque based on the N-benzoylindole core” (Bioorg Med Chem Lett, 2011) can be followed below.

A word on the Ki: it is the equilibrium dissociation constant of an inhibitor or competing ligand from its target. A high value points to lower affinity.

SMILES strings stand for the structures. The source made the active and inactive calls. The rule behind the calls is not given here.

In turn, `O=C(/C=C/c1ccccc1)n1ccc2cc(I)ccc21` showed an inhibition constant (Ki) in experiment [1] of 8.4 nM. The outcome in the experiment listed under Mus musculus [2] and in the experiment listed under Mus musculus [3] was Active.
